Legend:
[1] = Pharmacokinetic studies in rats; format: in vivo, Sprague Dawley (SD) rats
Method in brief: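 Female SD rats (200±20 g), three per group, received a single tail-vein injection in 0.9% saline (10 mg/kg drug-equivalent). Retro-orbital blood was taken at 5, 15 and 30 min and at 1, 1.5, 2, 4, 7, 10 and 24 h into heparinized tubes. Plasma was stored at −20°C, extracted, redissolved in acetonitrile, filtered and quantified by HPLC against spiked-plasma standard curves. Parameters came from a two-compartment model fit.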

4T1 murine breast tumors = assay: In vivo anticancer efficacy; conditions: 4T1 tumor-bearing BALB/c mice, PTX 10 mg/kg i.v. at days 10, 13, 16, 19
Method in brief: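 Female BALB/c mice (4–6 weeks old) were inoculated subcutaneously in the left back, under anesthesia, with ~5×10^5 4T1 cells in PBS. Dosing began at a tumor volume of about 50–100 mm3: 10 mg/kg drug-equivalent by tail-vein injection on days 10, 13, 16 and 19 after inoculation, with a normal-saline control. Tumors (V = L×W²/2) and body weight were measured every 2 days until day 23. Survival was followed until death from tumor growth or treatment.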

4T1 cells = assay: In vitro cytotoxicity, WST-8 assay; format: cell-based, mouse; conditions: 48 hours, WST-8, n=5
[2] = Toxicity in tumor-bearing mice; format: in vivo; conditions: PTX 10 mg/kg i.v. in 4T1 tumor-bearing BALB/c mice
[3] = Sprague-Dawley, rat, plasma, iv, 10 mg/kg
[4] = rats, i.v. tail vein, 10 mg/kg of PTX, two-compartment model

CC(=O)O[C@H]1C(=O)[C@@]2(C)[C@H]([C@H](OC(=O)c3ccccc3)[C@]3(O)C[C@H](OC(=O)[C@H](O)[C@@H](NC(=O)c4ccccc4)c4ccccc4)C(C)=C1C3(C)C)[C@]1(OC(C)=O)CO[C@@H]1C[C@@H]2O [Free PTX, paclitaxel]
AUC(0-inf) [1, 3]: 49200 ± 16900 ng·h/mL | AUC(0-t) [1, 3]: 46600 ± 16800 ng·h/mL | clearance [1, 3]: 8.5 mL/min/kg | k el [1, 3]: 0.000511 s⁻¹ | K12 (transfer rate constant from central to periphery compartment) [1, 4]: 0.45 ± 0.33 h⁻¹ | K21 (transfer rate constant from periphery to central compartment) [1, 4]: 0.55 ± 0.24 h⁻¹ | V1 (volume of central compartment) [1, 4]: 0.28 ± 0.02 L/kg | V2 (volume of periphery compartment) [1, 4]: 0.21 ± 0.12 L/kg | median survival time (4T1 murine breast tumors): 31 days | tumor inhibition rate (4T1 murine breast tumors; n=8): 32.5% | cytotoxicity (cell viability) compared with other formulations (4T1 cells): stronger inhibition effects compared to the PEGylated nanoparticles | acute toxicity / deaths after intravenous injection [2]: some deaths were observed a few minutes after the injection
